PABP1 MLLE inh – blocks PAM2 peptide binding to the PABP1 MLLE domain | hit rate 0.36% among 360,000 | inhibition, % at 20 µM | P11940 | GST-MLLE / FITC-PAM2 fluorescence polarization | AID 588489; in the data active = inhibition above about 35%, passing the limit was not always enough;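 also: plate controls were DMSO wells with GST-MLLE for no effect and wells lacking GST-MLLE protein for full effect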
SUMO HTRF inh – inhibitors of human SUMOylation (UBC9). P63279. HTRF SUMOylation assay, SAE1/SAE2 + UBC9, in vitro. inhibition, % at 35 µM. hit rate 0.36% among 290,000. AID 2006; in the data active = inhibition above about 50%, passing the limit was not always enough; inconclusive = no clear call, values can overlap the other calls
Target sequence (P63279 whole entry, looked up): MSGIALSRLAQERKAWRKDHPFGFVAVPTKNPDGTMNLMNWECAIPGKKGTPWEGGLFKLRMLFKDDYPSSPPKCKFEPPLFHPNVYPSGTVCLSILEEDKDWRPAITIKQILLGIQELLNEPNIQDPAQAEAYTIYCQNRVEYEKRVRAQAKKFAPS
eIF4H FP inh – inhibitors of RNA binding by human eIF4H. eIF4H fluorescence polarization binding assay. hit rate 0.94% among 290,000. inhibition, % at 35 µM. AID 2012;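 also: calls also rest on retests at 20 µM and on dose response follow-up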
eIF4E-4G inh – eIF4E/eIF4G interaction inhibition in translation initiation; hit rate 0.37% among 220,000; AID 782; TR-FRET eIF4E-eIF4GI(517-606) binding, 2 h; inhibition, % at 21.7 µM;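 active = inhibition above about 30%, limit read from the data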;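 also: 0% = full FRET control wells and 100% = background wells lacking eIF4GI fragment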
core dimer inh – HCV core protein dimerization inhibition | hit rate 0.33% among 300,000 | TR-FRET GST/Flag-core106 dimerization, 1536-well | AID 1899 | inhibition, % at 5 µM;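 active = inhibition above the mean of all tested compounds plus 3 SD, set per screening campaign, cut at about 45% in these data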
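Assay system: GST-tagged and Flag-tagged HCV core protein residues 1-106 / Times: compound-protein-antibody incubation 4 h at 22.5 °C / Signal: time-resolved FRET, ex 340 nm, em 617 and 671 nm / Evaluation: % inhibition based on acceptor/donor emission ratio / Benchmarks: wells lacking GST-core106 and wells with excess unlabelled core106 / Repeats: singlicate, one well per compound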
PABP polyA inh – blocks human PABP binding to poly(A) RNA; fluorescence polarization; calls only at 35 µM; hit rate 1% among 290,000;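 also: calls also rest on retests at 20 µM and on dose response follow-up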
Starred values were filed as active, the others as inactive; i = inactive; ? = inconclusive; nt = no result shown; + = active, no number; ! = not active in a repeat; [ ] = remark or other dose. A selection: hits, their analogues and other compounds. The true share with any hit is near 1.8%. Unless noted, no rule for the calls is given here.

SMILES | PABP1 MLLE inh | SUMO HTRF inh | eIF4H FP inh | eIF4E-4G inh | core dimer inh | PABP polyA inh
Cc1ccc(C)c(N2CCN(C(=O)Cc3c(C(=O)O)[nH]c4ccc(Cl)cc34)CC2)c1 | 5 | 8 | ? | 4 | 13 | +
O=C(NC(=S)NC1CCCCC1)c1ccc(F)cc1 | 16 | -19 | -4 | nt | -6 | i
N#C/C(=C/c1cn(-c2ccccc2)nc1-c1cccc(S(=O)(=O)N2CCCC2)c1)C(=O)NCc1ccco1 | -7 | 46 | 44 | 8 | 71* | i
COc1cccc(-c2nc(-c3ccccc3)nc(N3CCN(C)CC3)c2C#N)c1 | 1 | -7 | + | -6 | -2 | i
CCOc1cc(/C=C2\C(=O)N(c3cccc(C(=O)O)c3)N=C2C(F)(F)F)ccc1OCC(=O)Nc1ccccc1OC | nt | 73* | 9 | nt | 31 | i
Cc1cc(C)n2c(=O)c3ccc(Cl)cc3nc2c1C#N | 5 | 22 | 0 | -2 | 52* | i
Cc1c(C)c2cc(Cl)c(O)c(CN3CCN(C)CC3)c2oc1=O | 0 | 52* | 3 | 0 | -8 | i
COc1cc2ccccc2nn1 | -22 | 23 | 5 | -3 | -1 | i
Cc1cccc(C)c1OCC(C)N (stereo not drawn) | 14 | 0 | 4 | 85* | 4 | i
CCCN1C(=O)c2ccccc2NC1c1ccc(Cl)c(Cl)c1 (stereo not drawn) | -4 | 13 | -8 | nt | 10 | i
CCCCNC(=O)C(NC(=O)c1ccc(=O)[nH]c1)C(=O)c1ccccc1 (stereo not drawn) | -9 | nt | nt | nt | nt | nt
CCCC(=O)Nc1ccc(C(=O)N/N=C/c2ccc([N+](=O)[O-])o2)cc1 | -1 | 13 | 75 | 4 | -1 | i
COCCN(C(=O)/C=C/c1ccccc1)c1nnc(-c2cccnc2)s1 | -14 | 18 | 52 | -5 | 9 | +
Cc1oc2c(c(C)cc3oc(=O)c(CC(=O)N[C@@H](C)C(=O)O)c(C)c32)c1C | 9 | 51* | -8 | nt | 5 | i
O=C(/C=C/c1cccc([N+](=O)[O-])c1)N1CCN(c2ccccc2F)CC1 | 4 | 0 | -8 | -4 | -13 | i
CCOC(=O)CNC(=O)CSc1nc(-c2cccc(C)c2)ns1 | 41* | 4 | 5 | -1 | 0 | i
COc1ccccc1N1CCN(Cc2ccc(O)c3ncccc23)CC1 | 25 | -26 | 13 | 6 | 1 | i
COc1cccc2c1C(CO)N1C(C#N)C3CC(C(=O)O)C(C1C2)N3C (stereo not drawn) | 16 | 7 | -9 | 5 | -1 | i
O=C(C1=NN(c2ccccc2)C(=O)CC1)N1CCc2ccccc2C1 | 12 | 12 | -6 | nt | 9 | i
Cc1nc2ccc(NC(=O)c3ccc(Cl)c(NC(=O)c4cccs4)c3)cc2s1 | -8 | -2 | -9 | -3 | 48* | i
O=C(N=Nc1c(O)[nH]c2ccccc12)c1ccc2c(c1)OCO2 | -2 | 16 | 8.5* | -1 | -13 | +
COc1ccc(CC(=O)OCC(=O)Nc2ccc3[nH]c(=O)[nH]c3c2)cc1OC | -73 | nt | nt | nt | nt | nt
CCOc1ccc(S(=O)(=O)N2CCCC(C(=O)N3CCN(CC)CC3)C2)cc1Cl (stereo not drawn) | -7 | -2 | -8 | nt | 0 | i
N#C/C(=C/c1cccn1-c1cccc(C(=O)O)c1)c1ccc(Cl)cc1 | 10 | 38 | 80 | 15 | 11 | +
COc1cc2c(cc1OC)C(=O)N1[C@H]3c4ccccc4OC[C@@H]3[C@H](c3ccccc3)[C@]1(C)C(=O)N2 | 6 | nt | nt | nt | 25 | nt
SMILES | PABP1 MLLE inh | SUMO HTRF inh | eIF4H FP inh | eIF4E-4G inh | core dimer inh | PABP polyA inh
Cc1cccc(NC(=O)/C(C#N)=C/c2cn(CC(=O)NCc3ccco3)c3ccccc23)c1C | -2 | 58* | 2 | 0 | 8 | i
CCc1ccc(C(N)=S)cc1 | 41* | -6 | -7 | -1 | 2 | ?
Cn1nnc(NC(=S)NC(=O)/C=C/c2ccco2)n1 | 30 | 35 | 88* | -2 | 2 | +
Cc1ccc(CNC(=O)C2CCC(=O)N(Cc3cccc(F)c3)C2)s1 (stereo not drawn) | 11 | nt | nt | nt | nt | nt
COC(=O)c1c(NC(=O)CN2C(=O)NC3(CCC(C)CC3)C2=O)sc2c1CCC2 (stereo not drawn) | 12 | nt | nt | nt | nt | nt
COc1ccccc1OCC(=O)Nc1nnc(-c2ccco2)s1 | 10 | 34 | 96* | 0 | nt | +

Assay outcomes (PubChem BioAssay)
